In data set [1] the target is T1, Tyrosine-protein kinase JAK3 (Homo sapiens, UniProt P52333).
T1 sequence (P52333 whole entry): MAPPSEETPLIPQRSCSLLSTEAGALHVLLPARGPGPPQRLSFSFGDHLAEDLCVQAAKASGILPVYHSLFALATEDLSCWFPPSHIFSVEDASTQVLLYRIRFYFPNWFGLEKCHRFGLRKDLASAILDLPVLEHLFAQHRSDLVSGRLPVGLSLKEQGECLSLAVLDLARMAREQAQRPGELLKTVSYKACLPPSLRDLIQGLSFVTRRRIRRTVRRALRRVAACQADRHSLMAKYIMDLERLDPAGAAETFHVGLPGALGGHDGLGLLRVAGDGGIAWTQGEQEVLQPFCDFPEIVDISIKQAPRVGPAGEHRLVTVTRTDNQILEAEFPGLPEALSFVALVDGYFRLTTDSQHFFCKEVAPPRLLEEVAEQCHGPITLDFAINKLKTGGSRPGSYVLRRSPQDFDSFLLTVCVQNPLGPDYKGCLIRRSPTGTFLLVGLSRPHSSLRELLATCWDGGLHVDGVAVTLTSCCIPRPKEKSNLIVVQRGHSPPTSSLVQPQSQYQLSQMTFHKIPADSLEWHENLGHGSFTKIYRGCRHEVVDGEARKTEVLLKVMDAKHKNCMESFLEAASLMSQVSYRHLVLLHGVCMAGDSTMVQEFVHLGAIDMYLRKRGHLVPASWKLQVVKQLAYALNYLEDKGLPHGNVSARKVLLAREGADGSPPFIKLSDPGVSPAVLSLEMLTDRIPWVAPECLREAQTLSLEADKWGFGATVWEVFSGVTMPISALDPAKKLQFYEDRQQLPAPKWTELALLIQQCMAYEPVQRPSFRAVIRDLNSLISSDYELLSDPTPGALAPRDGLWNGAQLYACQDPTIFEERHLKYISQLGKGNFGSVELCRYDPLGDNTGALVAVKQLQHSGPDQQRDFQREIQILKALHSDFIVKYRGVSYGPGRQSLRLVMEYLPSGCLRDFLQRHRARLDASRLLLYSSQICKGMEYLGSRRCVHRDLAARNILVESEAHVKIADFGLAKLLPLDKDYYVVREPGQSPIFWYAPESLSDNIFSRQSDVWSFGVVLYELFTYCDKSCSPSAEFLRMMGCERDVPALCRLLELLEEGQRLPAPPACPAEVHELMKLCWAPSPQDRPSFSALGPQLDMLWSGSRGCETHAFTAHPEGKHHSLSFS
Kind of data set: Inhibition of recombinant human JAK3 (781 to 1124 residues) expressed in insect cells using 5FAM-GEEPLYWSFPAKKK-NH2 as substrate after 10 mins by caliper assay. Put shortly:
(§1)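 Biochemical kinase inhibition IC50 measured at 5 mM ATP. Values are the geometric mean of at least two independent experiments.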

Data set [2] deals with Tyrosine-protein kinase JAK2 (Homo sapiens, UniProt O60674). Kind of data set: Inhibition of recombinant human JAK2 (831 to 1132 residues) expressed in insect cells using 5FAM-GEEPLYWSFPAKKK-NH2 as substrate after 10 mins by caliper assay. The essentials:
as §1

The nature of data set [3]: Octanol-water partition coefficient, log D of the compound in sodium phosphate buffer at pH 7.4 after 5 hrs by shake-flask assay. It counts as physicochemical.
Data set [4] has as its target T2, Tyrosine-protein kinase JAK1 (Homo sapiens, UniProt P23458). Kind of data set: Inhibition of cytoplasmic recombinant human GST-tagged JAK1 (886 to 1154 residues) expressed in insect cells using FITC-C6-KKHTDDGYMPMSPGVA-NH as substrate after 10 mins by caliper assay. Put shortly:
as §1

The target of data set [5] is T2, Tyrosine-protein kinase JAK1. As to the kind of experiment: Inhibition of JAK1 in human NCI-H1975 cells assessed as reduction in STAT3 phosphorylation after 1 hr by ELISA. It counts as cell-based. The essentials: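 Cellular mode-of-action assay in NCI-H1975 cells, read as inhibition of STAT3 phosphorylation. EC50 was derived.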
In general terms: An ELISA detects its analyte on a solid surface through an enzyme-linked reagent.

The species named for a further data set is Homo sapiens. As to the kind of experiment: Selectivity ratio of IC50 for recombinant human JAK2 (831 to 1132 residues) expressed in insect cell to IC50 for cytoplasmic recombinant human GST-tagged JAK1 (886 to 1154 residues) expressed in baculovirus. Put shortly:
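Biochemical IC50s measured against JAK1 and JAK2 at 5 mM ATP. Each IC50 is the geometric mean of at least two independent experiments. The ratio is the JAK2 IC50 divided by the JAK1 IC50.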

For data set [6], the target named is Non-receptor tyrosine-protein kinase TYK2 (Homo sapiens, UniProt P29597). As to the kind of experiment: Inhibition of recombinant human N-terminal GST-tagged TYK2 (871 to 1187 residues) expressed in baculovirus expression system using 5FAM-GEEPLYWSFPAKKK-NH2 as substrate after 10 mins by caliper assay. Put shortly:
as §1

Another data set deals with A549. As to the kind of experiment: Antiproliferative activity against human A549 cells after 48 hrs by Alamar Blue based assay. The note with it: A549, 48 h. The data set is classed as functional. The essentials: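 Antiproliferation assay in A549 cells, reported as GI50.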
For orientation: Resazurin is reduced to fluorescent resorufin, in cell work by metabolically active cells.

The nature of data set [7]: Intrinsic clearance in human liver microsomes. It counts as ADME, microsome. The note with it: read-out: CLH.

pEC50, pIC50: −log10 of the molar value.

T2 sequence (P23458 whole entry, the tested form may be a part): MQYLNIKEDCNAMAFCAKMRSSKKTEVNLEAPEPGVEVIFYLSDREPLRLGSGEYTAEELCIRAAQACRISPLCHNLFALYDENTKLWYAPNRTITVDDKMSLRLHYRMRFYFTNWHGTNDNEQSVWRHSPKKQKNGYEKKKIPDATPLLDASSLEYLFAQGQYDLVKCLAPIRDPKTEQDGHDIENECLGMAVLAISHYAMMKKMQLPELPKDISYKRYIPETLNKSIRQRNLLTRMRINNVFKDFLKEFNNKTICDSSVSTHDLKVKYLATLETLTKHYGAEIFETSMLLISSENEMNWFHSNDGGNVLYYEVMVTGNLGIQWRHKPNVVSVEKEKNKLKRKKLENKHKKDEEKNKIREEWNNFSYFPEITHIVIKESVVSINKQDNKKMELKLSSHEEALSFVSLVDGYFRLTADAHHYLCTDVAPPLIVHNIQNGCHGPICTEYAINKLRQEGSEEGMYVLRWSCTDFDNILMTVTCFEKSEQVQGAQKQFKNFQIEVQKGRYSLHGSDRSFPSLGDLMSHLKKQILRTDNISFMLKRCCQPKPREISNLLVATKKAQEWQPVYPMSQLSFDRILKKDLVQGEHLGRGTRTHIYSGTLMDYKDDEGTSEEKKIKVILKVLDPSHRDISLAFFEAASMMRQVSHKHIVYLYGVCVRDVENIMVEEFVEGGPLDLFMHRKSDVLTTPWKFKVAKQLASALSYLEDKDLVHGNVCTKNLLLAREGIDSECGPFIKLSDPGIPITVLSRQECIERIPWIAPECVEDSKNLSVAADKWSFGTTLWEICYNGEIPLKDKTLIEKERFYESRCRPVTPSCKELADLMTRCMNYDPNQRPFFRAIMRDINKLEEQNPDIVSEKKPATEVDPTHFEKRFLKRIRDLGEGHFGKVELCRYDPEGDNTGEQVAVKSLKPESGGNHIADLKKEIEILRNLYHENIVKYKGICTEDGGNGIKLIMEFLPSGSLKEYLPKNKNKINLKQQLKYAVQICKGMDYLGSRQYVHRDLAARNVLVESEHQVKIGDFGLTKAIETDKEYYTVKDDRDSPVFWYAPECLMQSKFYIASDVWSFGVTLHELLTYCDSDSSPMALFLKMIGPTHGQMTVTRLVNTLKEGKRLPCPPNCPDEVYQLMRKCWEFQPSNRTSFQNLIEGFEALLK
Chain of Tyrosine-protein kinase JAK2 (O60674 whole entry, the tested form may be a part): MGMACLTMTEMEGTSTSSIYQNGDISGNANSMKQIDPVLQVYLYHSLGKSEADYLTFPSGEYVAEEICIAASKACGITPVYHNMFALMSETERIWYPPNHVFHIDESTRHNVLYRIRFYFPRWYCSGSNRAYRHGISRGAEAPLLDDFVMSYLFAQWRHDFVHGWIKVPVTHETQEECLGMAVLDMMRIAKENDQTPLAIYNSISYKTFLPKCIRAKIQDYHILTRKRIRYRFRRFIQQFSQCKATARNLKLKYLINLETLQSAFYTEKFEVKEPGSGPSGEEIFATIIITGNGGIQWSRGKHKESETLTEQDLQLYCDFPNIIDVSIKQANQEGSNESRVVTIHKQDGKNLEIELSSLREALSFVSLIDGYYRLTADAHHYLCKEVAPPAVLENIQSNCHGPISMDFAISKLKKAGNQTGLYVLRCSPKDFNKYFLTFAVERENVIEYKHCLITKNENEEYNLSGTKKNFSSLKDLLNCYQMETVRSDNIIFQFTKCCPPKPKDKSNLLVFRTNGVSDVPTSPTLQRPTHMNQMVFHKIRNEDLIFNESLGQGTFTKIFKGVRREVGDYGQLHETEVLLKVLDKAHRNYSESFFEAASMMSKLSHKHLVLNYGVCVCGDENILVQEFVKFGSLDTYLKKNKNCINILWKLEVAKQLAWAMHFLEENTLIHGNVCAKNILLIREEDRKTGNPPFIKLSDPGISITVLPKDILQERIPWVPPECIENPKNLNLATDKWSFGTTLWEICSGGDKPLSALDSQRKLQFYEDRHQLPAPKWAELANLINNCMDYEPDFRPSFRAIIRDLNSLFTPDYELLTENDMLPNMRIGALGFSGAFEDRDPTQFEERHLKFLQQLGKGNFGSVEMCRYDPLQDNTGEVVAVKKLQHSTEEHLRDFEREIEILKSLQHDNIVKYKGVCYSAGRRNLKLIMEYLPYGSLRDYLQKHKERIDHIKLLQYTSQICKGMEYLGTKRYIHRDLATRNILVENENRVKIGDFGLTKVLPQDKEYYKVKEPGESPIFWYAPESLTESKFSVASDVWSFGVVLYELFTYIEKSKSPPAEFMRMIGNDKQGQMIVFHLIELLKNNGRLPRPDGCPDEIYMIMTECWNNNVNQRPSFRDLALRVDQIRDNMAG
Chain of Non-receptor tyrosine-protein kinase TYK2 (P29597 whole entry, the tested form may be a part): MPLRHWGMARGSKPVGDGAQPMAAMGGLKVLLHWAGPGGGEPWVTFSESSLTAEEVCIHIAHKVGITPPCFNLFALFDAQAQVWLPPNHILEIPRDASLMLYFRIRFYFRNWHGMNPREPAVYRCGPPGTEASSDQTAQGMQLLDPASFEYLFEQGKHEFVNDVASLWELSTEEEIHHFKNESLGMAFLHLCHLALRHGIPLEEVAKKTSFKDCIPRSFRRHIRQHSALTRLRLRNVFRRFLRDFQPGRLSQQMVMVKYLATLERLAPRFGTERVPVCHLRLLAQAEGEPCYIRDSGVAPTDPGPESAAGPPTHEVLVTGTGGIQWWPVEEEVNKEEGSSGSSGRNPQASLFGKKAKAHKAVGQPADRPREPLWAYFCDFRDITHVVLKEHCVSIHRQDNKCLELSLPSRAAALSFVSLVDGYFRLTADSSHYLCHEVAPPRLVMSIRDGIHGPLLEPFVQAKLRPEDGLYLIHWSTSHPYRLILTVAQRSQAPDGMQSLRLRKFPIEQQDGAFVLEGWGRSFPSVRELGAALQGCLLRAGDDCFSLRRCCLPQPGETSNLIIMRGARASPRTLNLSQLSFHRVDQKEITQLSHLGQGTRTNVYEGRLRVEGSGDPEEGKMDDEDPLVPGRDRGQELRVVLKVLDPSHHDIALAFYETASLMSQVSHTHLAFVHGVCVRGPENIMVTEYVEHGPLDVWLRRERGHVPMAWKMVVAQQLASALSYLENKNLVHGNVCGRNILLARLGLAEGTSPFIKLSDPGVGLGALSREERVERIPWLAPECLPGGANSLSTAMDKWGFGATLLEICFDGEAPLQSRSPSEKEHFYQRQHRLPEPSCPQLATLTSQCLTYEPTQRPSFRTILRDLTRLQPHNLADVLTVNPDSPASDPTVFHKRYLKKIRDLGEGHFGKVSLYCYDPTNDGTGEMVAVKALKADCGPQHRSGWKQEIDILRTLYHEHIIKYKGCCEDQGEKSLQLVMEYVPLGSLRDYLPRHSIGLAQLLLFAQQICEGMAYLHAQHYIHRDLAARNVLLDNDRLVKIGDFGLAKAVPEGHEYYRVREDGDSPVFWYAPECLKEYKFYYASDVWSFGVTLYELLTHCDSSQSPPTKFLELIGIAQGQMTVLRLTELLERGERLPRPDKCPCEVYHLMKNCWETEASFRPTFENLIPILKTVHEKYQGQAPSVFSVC

Broadly, the pIC50 is −log10 of the IC50, conventionally taken in molar units. By logD is commonly meant lipophilicity at a set pH, counting ionised and neutral species. A low value points to a more hydrophilic compound. As a reminder, the pEC50 is −log10 of the EC50, conventionally taken in molar units. As for `Cc1cnc(Nc2cc(N3CCN(CCO)CC3)cc(S(C)(=O)=O)c2)nc1Nc1cccc(CO)c1`, the values for the pIC50 in [1], in data set [2] and in data set [4] were below 4.52, 6.09 and 8.22, respectively. For the same molecule, the logD at 5 h in data set [3] stood at 1.29. Also, in data set [5], the negative-log EC50 (pEC50) is below 5.52.
On to `CN1CCN(c2cc(Nc3ncc(Cl)c(Nc4cccc(CO)c4)n3)cc(S(C)(=O)=O)c2)CC1`, for which the results for the negative logarithm of the IC50 (pIC50) in [1], in data set [2] and in data set [4] were 4.90, 6.14 and above 8.52, respectively. Also, in the data set listed under Homo sapiens, the Ratio IC50 is above 240. In data set [3], the log distribution coefficient (logD) at 5 h turned out to be 2.16.
On to `Cc1cnc(Nc2cc(N3CCOCC3)cc(S(C)(=O)=O)c2)nc1Nc1cccc(CO)c1`, for which the pIC50 is below 4.52 in [1], 6.38 in data set [2] and 7.89 in data set [4]. The Ratio IC50 in the data set filed under Homo sapiens turned out to be 32.
As for `CC(=O)N1CCN(c2cc(Nc3ncc(C)c(Nc4cccc(CO)c4)n3)cc(S(C)(=O)=O)c2)CC1`, the negative logarithm of the IC50 (pIC50) in [1] was 4.61; in data set [2], 6.46; in [4], 8.00. Further, the log distribution coefficient (logD) at 5 h in data set [3] was determined as 1.74. Moreover, in data set [5], the negative-log EC50 (pEC50) was below 5.52.
Turning to `CN1CCN(c2cc(Nc3ncc(F)c(Nc4cccc(CO)c4)n3)cc(S(C)(=O)=O)c2)CC1`, the negative logarithm of the IC50 (pIC50) in data set [1] was below 4.52; in data set [2], 5.19; in [4] it was 7.38. For the same molecule, the Ratio IC50 in the data set filed under Homo sapiens came to 150. For the same molecule, the logD at 5 h in [3] amounted to 1.84.
Take `Cc1cnc(Nc2cc(N3C[C@@H](C)N[C@@H](C)C3)cc(S(C)(=O)=O)c2)nc1Nc1cccc(CO)c1`: the negative logarithm of the IC50 (pIC50) in data set [1] is below 4.52; in [2] it was 6.00; in [4], 8.30. The same molecule registered a logD at 5 h in data set [3] of 1.24. Besides, the pEC50 in data set [5] was 6.49.
On the same counts, the results for `Cc1cnc(Nc2cc(N3CCNCC3)cc(S(C)(=O)=O)c2)nc1Nc1cccc(CO)c1` are below 4.52, 6.02, above 8.52, 1.09 and 6.30.
Regarding `CN1CCN(c2cc(Nc3nccc(Nc4ccc(F)c(Cl)c4F)n3)cc(S(C)(=O)=O)c2)CC1`, the figures for the pIC50 in data set [1], in data set [2] and in [4] were 6.33, 7.44 and above 8.52, respectively. Further, the Ratio IC50 in the data set filed under Homo sapiens was above 10.
Regarding `COCCN1CCN(c2cc(Nc3ncc(C)c(Nc4cccc(CO)c4)n3)cc(S(C)(=O)=O)c2)CC1`, the pIC50 in data set [1] is below 4.52; in [2], 5.99; in data set [4], 7.92. This molecule also returned a log distribution coefficient (logD) at 5 h in [3] of 1.9. In addition, in data set [5], the pEC50 was 6.72.
With `Cc1cnc(Nc2cc(N3C[C@@H]4C[C@H]3CN4C)ccc2F)nc1Nc1cccc(CO)c1`, the negative-log IC50 (pIC50) is below 4.52 in data set [1], below 4.52 in [2] and 6.93 in data set [4]. In addition, in data set [5], the pEC50 was 7.00.
As for `Cc1cnc(Nc2cc(N3CCOCC3)cc(N3CCOCC3)c2)nc1Nc1cccc(CO)c1`, the negative logarithm of the IC50 (pIC50) in data set [1] is 6.43; in data set [2], above 8.52; in data set [4] it was 8.40. Also, in the data set listed under Homo sapiens, the Ratio IC50 was below 0.75.
As for `Cc1cnc(Nc2cc(N3C[C@@H]4C[C@H]3CN4C)cnc2F)nc1N[C@H](C)C(C)C`, the negative logarithm of the IC50 (pIC50) is below 4.52 in data set [2], 4.61 in data set [6] and 7.59 in data set [4]. In addition, the pEC50 in [5] was 7.30.
A word on the GI50: it is the concentration that inhibits growth by half. With `CCC(CC)Nc1nc(Nc2cc(N3C[C@@H]4C[C@H]3CN4C)cnc2F)ncc1C`, the pIC50 in [1] is below 4.52; in [2], below 4.52; in [6] it was below 4.52; in data set [4], 7.54. The molecule also had a GI50 in the data set with A549 above 10000 nM. The pEC50 in data set [5] was 7.36.
For `Cc1cnc(Nc2cc(N3CCN(C)CC3)cc(S(C)(=O)=O)c2)nc1Nc1cccc(CO)c1`, the microsomal CLint in data set [7] was 59.5 µL/min/mg. The negative-log IC50 (pIC50) in [1] was below 4.52; in data set [2], 6.03; in data set [4] it was above 8.52. Also, the Ratio IC50 in the data set listed under Homo sapiens is above 309. Further, in data set [3], the logD at 5 h was 1.74. The pEC50 in data set [5] was 7.00.
As for `Cc1cnc(Nc2cccc(N3CCN(C)CC3)c2)nc1Nc1cccc(CO)c1`, the negative logarithm of the IC50 (pIC50) in [1] is 4.69; in data set [2] it was 6.45; in data set [4], 7.26. Also, the Ratio IC50 in the data set listed under Homo sapiens is 6.5.
For `Cc1cnc(Nc2cc(N3C[C@@H]4C[C@H]3CN4C)cc(S(C)(=O)=O)c2)nc1Nc1cccc(CO)c1`, the microsomal CLint in data set [7] was 7.32 µL/min/mg. For the same molecule, the pIC50 is below 4.55 in data set [1], 5.93 in data set [2] and above 8.52 in data set [4]. Further, in data set [3], the logD at 5 h was 0.82. Also, the pEC50 in data set [5] is 7.04.
Turning to `Cc1cnc(Nc2cc(N3C[C@@H]4C[C@H]3CN4C)cnc2F)nc1Nc1cccc(CO)c1`, the values for the negative-log IC50 (pIC50) in data set [1], in data set [2] and in [4] were below 4.52, below 4.52 and 7.40, respectively. The molecule also displayed a 50% growth inhibitory concentration (GI50) with A549 of 253 nM. The pEC50 in [5] is 7.17.
For the molecule `Cc1cnc(Nc2cc(C(F)F)cc(N3C[C@@H]4C[C@H]3CN4C)c2)nc1Nc1cccc(CO)c1`, the results for the negative-log IC50 (pIC50) in data set [1], in data set [2] and in data set [4] were 4.74, 6.42 and 7.80, respectively. Further, the negative-log EC50 (pEC50) in data set [5] is 7.43.
For `CN1CCN(c2cc(Nc3nccc(Nc4cccc(CO)c4)n3)cc(S(C)(=O)=O)c2)CC1`, the negative-log IC50 (pIC50) in data set [1] is below 4.52; in data set [2] it was 4.86; in data set [4], 7.00 to 8.52. Besides, in the data set filed under Homo sapiens, the Ratio IC50 amounted to 140. This molecule also gave a pH-dependent lipophilicity (logD) at 5 h in data set [3] of 1.75.
On the same counts, the results for `CN1CCN(c2cc(Nc3ncc(Br)c(Nc4cccc(CO)c4)n3)cc(S(C)(=O)=O)c2)CC1` are 5.18, 6.44, above 8.52, above 120 and 2.43.
Consider `Cc1cnc(Nc2cc(N3C[C@@H]4C[C@H]3CN4C)cc(C(F)F)c2F)nc1Nc1cccc(CO)c1`, for which the values for the pIC50 in data set [1], in [2] and in data set [4] were below 4.52, below 4.52 and 7.26, respectively. The pEC50 in data set [5] is 7.59.
